From PMC7938327 (Journal of medicinal chemistry, 2017)
“Also recorded” adds a separate entry of the source.

Columns and labels:
[1] = biological target: T1, purified recombinant ENPP7 (Homo sapiens, UniProt Q6UWV6); test: ENPP7 inhibition, pNPPC hydrolysis; format: biochemical; conditions: 10 μM pNPPC, 10 nM ENPP7, compound 0 to 10 μM; data not shown
T1 sequence (Q6UWV6 22-458): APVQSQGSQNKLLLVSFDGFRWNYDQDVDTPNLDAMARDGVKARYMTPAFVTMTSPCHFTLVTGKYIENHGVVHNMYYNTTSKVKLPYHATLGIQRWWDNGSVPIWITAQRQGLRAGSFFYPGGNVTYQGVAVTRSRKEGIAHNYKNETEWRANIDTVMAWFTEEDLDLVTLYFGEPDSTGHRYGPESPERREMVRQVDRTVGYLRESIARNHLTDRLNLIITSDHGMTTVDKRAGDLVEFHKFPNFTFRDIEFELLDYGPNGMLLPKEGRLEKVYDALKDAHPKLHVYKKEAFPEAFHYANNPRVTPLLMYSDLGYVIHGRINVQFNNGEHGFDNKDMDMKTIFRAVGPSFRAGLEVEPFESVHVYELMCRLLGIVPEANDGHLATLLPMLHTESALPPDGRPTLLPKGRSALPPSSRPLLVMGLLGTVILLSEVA
Method in brief: (§1)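 Purified recombinant enzyme (0 or 10 nM) was incubated with 10 μM pNPPC and 0–10 μM test compound in triplicate wells. Buffers were 100 mM Tris, 500 mM NaCl, 0.05% Triton, pH 9.0 for ENPP6, and 50 mM Tris, 150 mM NaCl, 10 mM taurocholate, pH 8.5 for ENPP7. Absorbance at 405 nm was read every 2 min for 1 h.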

[2] = tested on: 4T1-TaxR cancer stem-like cells (mammospheres); test: 4T1-TaxR mammosphere viability with paclitaxel; format: cell-based, mouse
[3] = In vitro stability in 4T1 cell culture by LC-MS; format: in vitro ADME, mouse; conditions: 40 h of exposure to 4T1 cells
[4] = tested on: A2058 human melanoma cells; test: ATX-mediated in vitro invasion assay; format: cell-based; conditions: exogenous LPC and recombinant ATX; for inhibition of A2058 cell invasion, screen at 10 μM: compared with 30; for inhibition of A2058 cell invasion (in words): dose–response
[5] = biological target: T2, purified recombinant ENPP6 (Homo sapiens, UniProt Q6UWR7); test: ENPP6 inhibition, pNPPC hydrolysis; format: biochemical; conditions: 10 μM pNPPC, 10 nM ENPP6, compound 0 to 10 μM; data not shown
T2 sequence (Q6UWR7 23-440): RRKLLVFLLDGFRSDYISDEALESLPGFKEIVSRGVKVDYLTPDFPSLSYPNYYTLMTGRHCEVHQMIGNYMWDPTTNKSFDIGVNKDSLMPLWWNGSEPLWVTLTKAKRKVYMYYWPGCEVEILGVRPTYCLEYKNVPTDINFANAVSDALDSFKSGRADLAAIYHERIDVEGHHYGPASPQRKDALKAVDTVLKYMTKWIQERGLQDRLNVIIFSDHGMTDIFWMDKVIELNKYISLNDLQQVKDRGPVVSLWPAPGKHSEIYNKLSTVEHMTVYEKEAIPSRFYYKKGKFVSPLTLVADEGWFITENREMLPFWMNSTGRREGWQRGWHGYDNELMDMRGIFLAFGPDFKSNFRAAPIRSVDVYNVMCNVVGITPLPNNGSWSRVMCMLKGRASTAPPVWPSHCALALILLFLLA
Method in brief: as §1

[6] = biological target: LPA1 (Homo sapiens, UniProt Q92633); test: LPA-mediated Ca2+ mobilization, LPA1 RH7777 cells; format: cell-based; conditions: for antagonist activity at LPA1 (in words): LPA1-elicited Ca2+ responses
Chain of LPA1 (Q92633 whole entry, species assumed): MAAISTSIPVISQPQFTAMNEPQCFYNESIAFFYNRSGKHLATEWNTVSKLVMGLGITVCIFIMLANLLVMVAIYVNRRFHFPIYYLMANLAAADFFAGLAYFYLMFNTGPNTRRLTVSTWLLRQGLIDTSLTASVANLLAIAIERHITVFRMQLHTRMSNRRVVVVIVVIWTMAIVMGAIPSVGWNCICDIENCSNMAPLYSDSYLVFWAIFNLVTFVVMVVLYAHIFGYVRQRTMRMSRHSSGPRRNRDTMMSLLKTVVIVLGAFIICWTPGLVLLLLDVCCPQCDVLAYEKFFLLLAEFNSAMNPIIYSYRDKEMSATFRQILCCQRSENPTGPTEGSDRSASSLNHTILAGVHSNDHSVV
Method in brief: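 Rat hepatoma RH7777 cells stably expressing LPA1 were seeded at 5 × 10^4 per well on poly-L-lysine, left overnight, then serum-deprived 4 h in HEPES-Krebs buffer pH 7.4. Cells were loaded 30 min with 4.5 μg/mL Fura-2AM plus 0.45% Pluronic F-127. […] The 340/510 and 380/510 nm ratio was read every 3.42 s for 70 s, normalized to LPA Emax, and fitted by variable-slope regression for IC50.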

[7] = tested on: 4T1 breast cancer cell line; test: Chemoresistance of 4T1 cells to paclitaxel; format: cell-based, mouse; conditions: for LD50 to PT with ATX inhibitor pretreatment: 24 h pretreatment with 3 μM compound, then PT 48 h
[8] = biological target: T3, human recombinant ATX (Homo sapiens, UniProt Q13822); test: ATX lysophospholipase D activity, FS-3 hydrolysis; format: biochemical; conditions: FS-3 0 to 10 μM, inhibitor 0, 0.5 × IC50 or 2 × IC50; best global fit
[9] = biological target: T3, human recombinant ATX; test: ATX nucleotide pyrophosphatase activity, pNP-TMP hydrolysis; format: biochemical; conditions: 1 mM pNP-TMP, 4 nM ATX, compound 0 to 1 μM
Method in brief: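 Human recombinant FLAG-tagged ATX was expressed in Sf9 insect cells and purified on anti-FLAG resin. Absorbance at 405 nm was read every 2 min for 1 h.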

[10] = biological target: T4, LPA3 (Homo sapiens, UniProt Q9UBY5); test: LPA-mediated Ca2+ mobilization, LPA3 RH7777 cells; format: cell-based; conditions: RH7777, read-out: LPA3 Emax
T4 sequence (Q9UBY5 1-353): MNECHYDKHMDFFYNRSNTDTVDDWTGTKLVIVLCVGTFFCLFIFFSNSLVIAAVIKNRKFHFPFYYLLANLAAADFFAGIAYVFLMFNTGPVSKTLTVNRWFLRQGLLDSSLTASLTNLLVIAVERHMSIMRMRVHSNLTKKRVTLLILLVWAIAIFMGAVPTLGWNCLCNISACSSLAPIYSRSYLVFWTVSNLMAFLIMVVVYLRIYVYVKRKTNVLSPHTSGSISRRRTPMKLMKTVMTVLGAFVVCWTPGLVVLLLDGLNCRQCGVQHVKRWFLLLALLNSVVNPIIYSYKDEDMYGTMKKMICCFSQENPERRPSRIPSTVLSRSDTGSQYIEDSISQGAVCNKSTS

[11] = biological target: LPA5 (Homo sapiens, UniProt Q9H1C0); test: LPA-mediated Ca2+ mobilization, LPA5 B103 cells; format: cell-based; conditions: LPA 18:1 alone; normalized to percentage of LPA 18:1 Emax
Chain of LPA5 (Q9H1C0 whole entry, species assumed): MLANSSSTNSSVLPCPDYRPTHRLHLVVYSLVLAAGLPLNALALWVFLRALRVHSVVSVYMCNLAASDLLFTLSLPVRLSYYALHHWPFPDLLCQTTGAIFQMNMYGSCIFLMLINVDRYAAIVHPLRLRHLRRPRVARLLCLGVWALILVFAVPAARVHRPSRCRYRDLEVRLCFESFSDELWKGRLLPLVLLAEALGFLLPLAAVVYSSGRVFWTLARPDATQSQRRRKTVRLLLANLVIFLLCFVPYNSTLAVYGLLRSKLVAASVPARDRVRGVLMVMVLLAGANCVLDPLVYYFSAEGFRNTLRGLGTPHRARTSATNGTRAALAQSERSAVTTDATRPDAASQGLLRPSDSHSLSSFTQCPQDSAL

[12] = biological target: LPA2 (Homo sapiens, UniProt Q9HBW0); test: LPA-mediated Ca2+ mobilization, LPA2 MEF cells; format: cell-based; conditions: read-out: LPA2 Emax
Chain of LPA2 (Q9HBW0 whole entry, species assumed): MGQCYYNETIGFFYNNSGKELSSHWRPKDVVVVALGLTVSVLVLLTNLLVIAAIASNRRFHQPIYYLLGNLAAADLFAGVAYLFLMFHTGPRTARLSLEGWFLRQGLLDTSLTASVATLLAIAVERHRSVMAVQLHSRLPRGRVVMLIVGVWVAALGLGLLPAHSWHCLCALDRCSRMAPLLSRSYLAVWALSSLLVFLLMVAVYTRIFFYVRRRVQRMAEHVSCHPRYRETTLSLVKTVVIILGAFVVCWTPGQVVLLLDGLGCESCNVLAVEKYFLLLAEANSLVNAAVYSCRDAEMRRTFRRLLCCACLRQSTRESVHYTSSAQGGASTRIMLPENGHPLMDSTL

[13] = biological target: LPA4 (Homo sapiens, UniProt Q99677); test: LPA-mediated Ca2+ mobilization, LPA4 CHO cells; format: cell-based; conditions: read-out: LPA4 Emax
Chain of LPA4 (Q99677 whole entry, species assumed): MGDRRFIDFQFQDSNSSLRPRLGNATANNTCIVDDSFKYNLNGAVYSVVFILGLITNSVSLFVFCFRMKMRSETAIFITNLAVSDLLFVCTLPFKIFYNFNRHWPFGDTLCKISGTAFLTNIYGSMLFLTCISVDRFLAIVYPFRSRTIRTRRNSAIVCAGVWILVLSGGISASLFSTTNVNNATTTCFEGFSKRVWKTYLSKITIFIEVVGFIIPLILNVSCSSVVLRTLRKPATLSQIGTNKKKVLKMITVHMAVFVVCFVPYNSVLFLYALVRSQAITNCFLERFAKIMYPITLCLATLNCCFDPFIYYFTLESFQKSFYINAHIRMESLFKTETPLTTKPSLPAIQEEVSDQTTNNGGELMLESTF

SMILES | inhibitory activity for ENPP7 [1] | resensitization of cancer stem-like cells to PT (in words) ([2]; 4T1-TaxR cells) | further reduction of cell viability compared to PT alone ([2]; 4T1-TaxR mammospheres, PT 100 nM, compound 5 μM, 3 days) | in vitro stability (in words) [3] | inhibition of A2058 cell invasion, screen at 10 μM [4] | inhibition of A2058 cell invasion (in words) [4] | inhibitory activity for ENPP6 [5] | antagonist activity at LPA1 (in words) [6] | LD50 to PT with ATX inhibitor pretreatment [7] | mechanism [8] | pNP-TMP inhibition [9] | Emax [10] | LPA5 μEmax [11] | Emax [12] | Emax ([6]; RH7777, read-out: LPA1 Emax) | Emax [13] | PT LD50 for reducing cell growth by 50%, applied alone ([7]; PT 48 h, no ATX inhibitor)
O=C(Nc1cc(F)c(F)c(F)c1)c1cc(S(=O)(=O)N2CCOCC2)c(Cl)cc1Cl [Compound 3b, 2,4-Dichloro-5-(morpholinosulfonyl)-N-(3,4,5-trifluorophenyl)-benzamide] | lack inhibitory action | potently reduced in vitro chemotherapeutic resistance; also recorded: effectively resensitized | 25–30% | significant stability | as effective as 30 | inhibit ATX-dependent invasion; also recorded: dose dependently decreased A2058 cell invasion | lack inhibitory action | weak antagonist action; also recorded: exhibited antagonist activity; also recorded: effective in antagonizing LPA1-elicited Ca^2+ responses | 127 nM | competitive | sparing effects on hydrolysis of the nucleotide substrate pNP-TMP and none |  |  |  |  |  | 
O=C(Nc1cc(F)c(Cl)c(F)c1)c1cc(S(=O)(=O)N2CCOCC2)c(Cl)cc1Cl [Compound 3f, 2,4-Dichloro-N-(4-chloro-3,5-difluorophenyl)-5-(morpholinosulfonyl)benzamide] | lack inhibitory action |  |  | significant stability | as effective as 30 | dose dependently decreased A2058 cell invasion | lack inhibitory action | weak antagonist action; also recorded: exhibited antagonist activity; also recorded: effective in antagonizing LPA1-elicited Ca^2+ responses | 66 nM | competitive | none |  |  |  |  |  | 
CCCCCCCC/C=C\CCCCCCCC(=O)OCC(O)COP(=O)(O)O (centres unmarked) [LPA 18:1] |  |  |  |  |  |  |  |  |  |  |  | 100% | 100.00 ± 0.00 | 100% | 100% | 100% | 
CC(=O)O[C@H]1C(=O)[C@@]2(C)[C@H]([C@H](OC(=O)c3ccccc3)[C@]3(O)C[C@H](OC(=O)[C@H](O)[C@@H](NC(=O)c4ccccc4)c4ccccc4)C(C)=C1C3(C)C)[C@]1(OC(C)=O)CO[C@@H]1C[C@@H]2O [PT, paclitaxel, reference compound] |  |  |  |  |  |  |  |  |  |  |  |  |  |  |  |  | 202 nM
